ChEMBL document CHEMBL4340542, “Design, synthesis and biological evaluation of 4-aniline-thieno[2,3-d]pyrimidine derivatives as MNK1 inhibitors against renal cell carcinoma and nasopharyngeal carcinoma” (Bioorg Med Chem, 2019)
Active and inactive are the calls of the source. The rule behind the calls is not given here.

What was measured:
786-0 [1] = assay: Induction of apoptosis in human 786-O cells assessed as viable cells at 1 uM incubated for 24 hrs by Annexin-V/propidium iodide staining based flow cytometric method (reference value: 93.63%); format: functional; details: 786-0, 24 h, read-out: Activity
[2] = molecular target: T1, MAP kinase-interacting serine/threonine-protein kinase 1 (Homo sapiens, UniProt Q9BUB5); assay: Inhibition of human MNK1 using CREBtide substrate by gamma-[32P]-ATP competitive inhibition assay
How it was run: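 Run as the Eurofins KinaseProfiler radiometric assay, competitive with γ-[32P]-ATP. IC50 taken as the mean of independent experiments; the footnote gives two.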
Target sequence in this assay (Q9BUB5 whole entry): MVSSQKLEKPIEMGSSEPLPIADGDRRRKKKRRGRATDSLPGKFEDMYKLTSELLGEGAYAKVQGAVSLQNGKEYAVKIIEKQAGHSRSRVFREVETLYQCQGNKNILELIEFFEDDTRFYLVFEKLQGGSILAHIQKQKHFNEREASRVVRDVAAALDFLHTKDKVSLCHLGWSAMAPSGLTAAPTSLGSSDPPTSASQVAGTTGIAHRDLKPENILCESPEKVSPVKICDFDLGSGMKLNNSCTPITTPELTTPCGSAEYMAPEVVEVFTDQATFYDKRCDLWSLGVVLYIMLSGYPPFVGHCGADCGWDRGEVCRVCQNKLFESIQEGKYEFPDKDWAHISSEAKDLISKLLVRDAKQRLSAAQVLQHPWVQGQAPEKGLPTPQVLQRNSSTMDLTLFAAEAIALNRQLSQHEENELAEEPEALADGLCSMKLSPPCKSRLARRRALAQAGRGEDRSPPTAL

CNE = assay: Cytotoxicity against human CNE1 cells assessed as decrease in cell viability incubated for 24 hrs by MTT assay; format: functional, cell-based
How it was run: (§1)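 IC50 from an 8–10 point concentration gradient by MTT assay. Panel covers renal cell carcinoma and nasopharyngeal carcinoma lines. Values are mean ± SD, n = 3.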

CNE-2 = assay: Cytotoxicity against human CNE2 cells assessed as decrease in cell viability incubated for 24 hrs by MTT assay; format: functional, cell-based; how it was run: as §1
SUNE1 [3] = assay: Cytotoxicity against human SUNE1 cells assessed as decrease in cell viability incubated for 24 hrs by MTT assay; format: functional, cell-based; how it was run: as §1
Homo sapiens = species on record: Homo sapiens; assay: Cytotoxicity against human HNE1 cells assessed as decrease in cell viability incubated for 24 hrs by MTT assay; format: functional, cell-based; how it was run: as §1
A498 = assay: Cytotoxicity against human A498 cells assessed as decrease in cell viability incubated for 24 hrs by MTT assay; format: functional, cell-based; how it was run: as §1
CAKI-1 = assay: Cytotoxicity against human Caki1 cells assessed as decrease in cell viability incubated for 24 hrs by MTT assay; format: functional, cell-based; how it was run: as §1
786-0 [4] = assay: Cytotoxicity against human 786-O cells assessed as decrease in cell viability incubated for 24 hrs by MTT assay; format: functional, cell-based; how it was run: as §1
786-0 [5] = assay: Induction of apoptosis in human 786-O cells assessed as early apoptotic cells at 1 uM incubated for 24 hrs by Annexin-V/propidium iodide staining based flow cytometric method (reference value: 1.74%); format: functional
786-0 [6] = assay: Induction of apoptosis in human 786-O cells assessed as late apoptotic cells at 1 uM incubated for 24 hrs by Annexin-V/propidium iodide staining based flow cytometric method (reference value: 3.80%); format: functional
786-0 [7] = assay: Induction of apoptosis in human 786-O cells assessed as necrotic cells at 1 uM incubated for 24 hrs by Annexin-V/propidium iodide staining based flow cytometric method (reference value: 0.83%); format: functional
786-0 [8] = assay: Induction of apoptosis in human 786-O cells assessed as early apoptotic cells at 5 uM incubated for 24 hrs by Annexin-V/propidium iodide staining based flow cytometric method (reference value: 1.74%); format: functional
786-0 [9] = assay: Induction of apoptosis in human 786-O cells assessed as late apoptotic cells at 5 uM incubated for 24 hrs by Annexin-V/propidium iodide staining based flow cytometric method (reference value: 3.80%); format: functional
786-0 [10] = assay: Induction of apoptosis in human 786-O cells assessed as necrotic cells at 5 uM incubated for 24 hrs by Annexin-V/propidium iodide staining based flow cytometric method (reference value: 0.83%); format: functional
SUNE1 [11] = assay: Induction of apoptosis in human SUNE1 cells assessed as early apoptotic cells at 1 uM incubated for 24 hrs by Annexin-V/propidium iodide staining based flow cytometric method (reference value: 1.03%); format: functional
SUNE1 [12] = assay: Induction of apoptosis in human SUNE1 cells assessed as late apoptotic cells at 1 uM incubated for 24 hrs by Annexin-V/propidium iodide staining based flow cytometric method (reference value: 4.11%); format: functional
SUNE1 [13] = assay: Induction of apoptosis in human SUNE1 cells assessed as necrotic cells at 1 uM incubated for 24 hrs by Annexin-V/propidium iodide staining based flow cytometric method (reference value: 1.07%); format: functional
SUNE1 [14] = assay: Induction of apoptosis in human SUNE1 cells assessed as early apoptotic cells at 5 uM incubated for 24 hrs by Annexin-V/propidium iodide staining based flow cytometric method (reference value: 1.03%); format: functional
SUNE1 [15] = assay: Induction of apoptosis in human SUNE1 cells assessed as late apoptotic cells at 5 uM incubated for 24 hrs by Annexin-V/propidium iodide staining based flow cytometric method (reference value: 4.11%); format: functional
SUNE1 [16] = assay: Induction of apoptosis in human SUNE1 cells assessed as necrotic cells at 5 uM incubated for 24 hrs by Annexin-V/propidium iodide staining based flow cytometric method (reference value: 1.07%); format: functional
SUNE1 [17] = assay: Effect on total ERK1/2 protein expression in human SUNE1 cells incubated for 24 hrs by Western blot analysis relative to control; format: ADME, cell-based; details: sune1, 24 h
How it was run: (§2)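 Cells treated 24 h at 1 µM. The test compound was also given 6 h. Cells harvested, trypsinised and washed twice in cold PBS, then lysed in RIPA buffer on ice and sonicated. Lysate centrifuged cold at 10000 g for 30 min. Supernatant protein quantified, run on SDS-PAGE, transferred to PVDF and probed for ERK1/2, pERK1/2, MNK1, eIF4E and p-eIF4E.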

[18] = molecular target: T1, MAP kinase-interacting serine/threonine-protein kinase 1; assay: Inhibition of MNK1 in human 786-O cells assessed as decrease in eIF4E phosphorylation at 1 uM incubated for 24 hrs by Western blot analysis relative to control; format: cell-based; how it was run: as §2
Target sequence in this assay (Q9BUB5 whole entry, looked up): as the sequence (Q9BUB5 whole entry) above

[19] = molecular target: T2, Mitogen-activated protein kinase; ERK1/ERK2 (Homo sapiens) (UniProt P27361+P28482); assay: Inhibition of ERK1/2 phosphorylation in human 786-O cells at 1 uM incubated for 24 hrs by Western blot analysis relative to control; format: cell-based; how it was run: as §2
SUNE1 [20] = assay: Effect on total MNK1 protein expression in human SUNE1 cells incubated for 24 hrs by Western blot analysis relative to control; format: ADME, cell-based; details: sune1, 24 h; how it was run: as §2
[21] = molecular target: T2, Mitogen-activated protein kinase; ERK1/ERK2 (Homo sapiens); assay: Inhibition of ERK1/2 phosphorylation in human SUNE1 cells at 1 uM incubated for 24 hrs by Western blot analysis relative to control; format: cell-based; how it was run: as §2
786-0 [22] = assay: Induction of apoptosis in human 786-O cells assessed as viable cells at 5 uM incubated for 24 hrs by Annexin-V/propidium iodide staining based flow cytometric method (reference value: 93.63%); format: functional; details: 786-0, 24 h, read-out: Activity
SUNE1 [23] = assay: Induction of apoptosis in human SUNE1 cells assessed as viable cells at 1 uM incubated for 24 hrs by Annexin-V/propidium iodide staining based flow cytometric method (reference value: 93.79%); format: functional; details: SUNE1, 24 h, read-out: Activity
SUNE1 [24] = assay: Induction of apoptosis in human SUNE1 cells assessed as viable cells at 5 uM incubated for 24 hrs by Annexin-V/propidium iodide staining based flow cytometric method (reference value: 93.79%); format: functional; details: SUNE1, 24 h, read-out: Activity
SUNE1 [25] = assay: Induction of apoptosis in human SUNE1 cells incubated for 24 hrs by Annexin-V/propidium iodide staining based flow cytometric method (reference value: 93.79%); format: functional, cell-based
786-0 [26] = assay: Induction of apoptosis in human 786-O cells incubated for 24 hrs by Annexin-V/propidium iodide staining based flow cytometric method; format: functional, cell-based
SUNE1 [27] = assay: Effect on total eIF4E protein expression in human SUNE1 cells incubated for 24 hrs by Western blot analysis relative to control; format: ADME, cell-based; details: sune1, 24 h; how it was run: as §2
786-0 [28] = assay: Effect on total ERK1/2 protein expression in human 786-O cells incubated for 24 hrs by Western blot analysis relative to control; format: cell-based; details: 786-0, 24 h; how it was run: as §2
786-0 [29] = assay: Effect on total MNK1 protein expression in human 786-O cells incubated for 24 hrs by Western blot analysis relative to control; format: cell-based; details: 786-0, 24 h; how it was run: as §2
786-0 [30] = assay: Effect on total eIF4E protein expression in human 786-O cells incubated for 24 hrs by Western blot analysis relative to control; format: cell-based; details: 786-0, 24 h; how it was run: as §2

T2 sequence (P27361 whole entry, looked up): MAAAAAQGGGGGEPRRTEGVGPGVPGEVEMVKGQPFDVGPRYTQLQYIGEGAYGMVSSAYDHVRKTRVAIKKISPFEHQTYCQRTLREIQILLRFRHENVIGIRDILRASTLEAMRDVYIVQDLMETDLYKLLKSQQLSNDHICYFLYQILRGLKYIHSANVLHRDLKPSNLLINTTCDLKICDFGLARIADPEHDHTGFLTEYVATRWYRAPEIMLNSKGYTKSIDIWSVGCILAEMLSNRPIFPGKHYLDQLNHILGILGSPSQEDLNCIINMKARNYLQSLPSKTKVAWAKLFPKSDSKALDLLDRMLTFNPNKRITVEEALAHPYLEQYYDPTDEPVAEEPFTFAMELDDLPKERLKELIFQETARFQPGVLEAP
T2 sequence (P28482 whole entry, looked up): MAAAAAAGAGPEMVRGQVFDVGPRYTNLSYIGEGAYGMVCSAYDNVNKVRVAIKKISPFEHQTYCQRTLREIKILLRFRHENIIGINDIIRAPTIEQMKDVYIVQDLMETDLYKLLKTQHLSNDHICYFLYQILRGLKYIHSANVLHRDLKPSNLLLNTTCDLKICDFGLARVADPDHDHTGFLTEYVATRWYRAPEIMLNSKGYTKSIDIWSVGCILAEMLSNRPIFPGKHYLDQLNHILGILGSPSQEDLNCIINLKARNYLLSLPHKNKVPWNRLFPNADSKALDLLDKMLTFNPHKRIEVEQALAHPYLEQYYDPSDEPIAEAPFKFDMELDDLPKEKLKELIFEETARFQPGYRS

SMILES: COc1ccc(S(=O)(=O)N2CCc3c(sc4ncnc(Nc5ccc(F)cc5OC)c34)C2)cc1
- viability at 1 µM (786-0 [1]): 68.9%
- IC50 [2]: 650 nM
- Activity (CNE): Active
- Activity (CNE-2): Active
- Activity (SUNE1 [3]): Active
- Activity (Homo sapiens): Active
- Activity (A498): Active
- Activity (CAKI-1): Active
- Activity (786-0 [4]): Active
- Activity (786-0 [5]): 17.94%
- Activity (786-0 [6]): 8.5%
- Activity (786-0 [7]): 4.64%
- Activity (786-0 [8]): 37.44%
- Activity (786-0 [9]): 11.79%
- Activity (786-0 [10]): 7.88%
- Activity (SUNE1 [11]): 34.6%
- Activity (SUNE1 [12]): 18.18%
- Activity (SUNE1 [13]): 10.6%
- Activity (SUNE1 [14]): 49.87%
- Activity (SUNE1 [15]): 10.61%
- Activity (SUNE1 [16]): 3.52%
- Activity (SUNE1 [17]): Non-Toxic
- inhibition [18]: Dose-dependent effect
- inhibition [19]: inactive
- Activity (SUNE1 [20]): Non-Toxic
- inhibition [21]: inactive
- viability at 5 µM (786-0 [22]): 42.9%
- viability at 1 µM (SUNE1 [23]): 36.6%
- viability at 5 µM (SUNE1 [24]): 35.9%
- Activity (SUNE1 [25]): Dose-dependent effect
- Activity (786-0 [26]): Dose-dependent effect
- Activity (SUNE1 [27]): Non-Toxic
- Activity (786-0 [28]): Non-Toxic
- Activity (786-0 [29]): Non-Toxic
- Activity (786-0 [30]): Non-Toxic
